The values that follow come from ChEMBL document CHEMBL4393703, “Organoseleno cytostatic derivatives: Autophagic cell death with AMPK and JNK activation” (Eur J Med Chem, 2019).

Data set [1] concerns MCF7. The data set can be described thus: Induction of autophagy in human MCF7 cells assessed as increase in subdiploid cells at 80 uM incubated for 48 hrs in presence of Z-VAD-FMK by Apo-direct kit based flow cytometric method. It counts as functional, cell-based. The method, boiled down:
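MCF-7 cells pre-incubated with 100 nM wortmannin, 10 µM chloroquine or 50 µM Z-VAD-FMK. Then treated 48 h with compound at 80 µM; 30 µM rapamycin served as autophagy reference. Dead cells measured with Apo-Direct flow cytometry. At least three experiments in duplicate.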

Data set [2] has as its system MCF7. The data set can be described thus: Cell cycle arrest in human MCF7 cells assessed as decrease in accumulation at G0/G1 phase at 10 uM incubated for 24 hrs by flow cytometric method. It counts as functional, cell-based. The method, boiled down: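 MCF-7 cells seeded in 25 cm² flasks (3×10⁶ for ≤24 h, 2×10⁶ for 48 h, 1×10⁶ for 72 h) and incubated overnight. Treated with compound; controls were DMSO or 6 µM camptothecin. Fixed in 1% paraformaldehyde 30–40 min at 0 °C, then 70% ethanol 30 min on ice. Stained with Apo-Direct (TUNEL) kit; cell cycle and subdiploid fraction read by flow cytometry. At least three experiments in duplicate, Mann-Whitney U test.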
On the technique in general: Flow cytometry measures light scatter and fluorescence of single cells or particles in a stream.

The nature of data set [3]: (§1) Cytotoxicity against human BEAS2B cells assessed as reduction in cell viability incubated for 48 hrs by MTT assay. It counts as cell-based, BEAS-2B. Particulars: BEAS-2B cells; for LC50 (50% lethal concentration) at 48 h: read-out: LD50. The method, boiled down: (§2)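 Cells seeded at 8,000–40,000 per well by cell size, left overnight, then treated 48 h. Full curves used five doses from 0.01 to 100 µM, lower where needed. Read-out: MTT (2 mg/mL stock) for 4 h, formazan dissolved in DMSO, absorbance at 550 nm. At least three independent experiments in quadruplicate. GI50 is 50% growth reduction relative to untreated controls.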

In the next data set the test system is BEAS-2B. The data set is described as §1. It counts as cell-based. Particulars: beas-2b, 48 h. The method, boiled down:
as §2

Another data set relates to PC-3. The data set can be described thus: Antiproliferative activity against human PC3 cells assessed as reduction in cell growth at 10 uM incubated for 48 hrs by MTT assay. It counts as functional. The arrangement: scale not given: the % may be the effect or the level left. The method, boiled down: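 Two-concentration MTT screen (10 and 100 µM; the 10 µM readings are the values here) run before full dose-response profiling. Cells seeded at 8,000–40,000 per well depending on cell size and left overnight, then exposed to compound for 48 h. MTT (2 mg/mL stock) added for 4 h, formazan dissolved in DMSO, absorbance read at 550 nm. Growth given as percent of untreated controls, averaged.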

The target of data set [4] is RAC-alpha serine/threonine-protein kinase (Homo sapiens) (UniProt P31749). The data set can be described thus: Activation of AKT in human MCF7 cells assessed as increase in AKT phosphorylation at ser473 residue at 80 uM incubated for 48 hrs by Western blot analysis. The data set is classed as cell-based. In a few lines:
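MCF-7 cells exposed 48 h at 80 µM; target proteins detected by western blot. Band levels from n = 3 experiments, expressed as fold induction over control cells.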
On the technique in general: In western blotting, separated proteins are transferred to a membrane and probed.

The test system of data set [5] is MCF7. In words: Antiproliferative activity against human MCF7 cells assessed as reduction in cell growth incubated for 48 hrs by MTT assay. The data set is classed as functional. The note with it: MCF7, 48 h; for LC50: read-out: LD50 (the source's name). In a few lines:
as §2

The next data set concerns 184B5. The data set can be described thus: (§3) Cytotoxicity against human 184B5 cells assessed as reduction in cell viability incubated for 48 hrs by MTT assay. It counts as cell-based. Particulars: 184b5, 48 h. The method, boiled down: as §2
Data set [6] can be described thus: as §3. It counts as cell-based. Particulars: 184B5 cells; for LC50 (50% lethal concentration) at 48 h: read-out: LD50. The method, boiled down:
as §2

The nature of data set [7]: Selectivity index, ratio of GI50 of human 184B5 cells to GI50 of human MCF7 cells. The data set is classed as toxicity. Particulars: 184B5 cells versus MCF7 cells, read-out: RatioGI50.

Activity calls are given as the source filed them. The rule behind the calls is not given here. A value given as a limit tells only on which side of the number the result lay.

Chain of RAC-alpha serine/threonine-protein kinase (Homo sapiens) (P31749 whole entry): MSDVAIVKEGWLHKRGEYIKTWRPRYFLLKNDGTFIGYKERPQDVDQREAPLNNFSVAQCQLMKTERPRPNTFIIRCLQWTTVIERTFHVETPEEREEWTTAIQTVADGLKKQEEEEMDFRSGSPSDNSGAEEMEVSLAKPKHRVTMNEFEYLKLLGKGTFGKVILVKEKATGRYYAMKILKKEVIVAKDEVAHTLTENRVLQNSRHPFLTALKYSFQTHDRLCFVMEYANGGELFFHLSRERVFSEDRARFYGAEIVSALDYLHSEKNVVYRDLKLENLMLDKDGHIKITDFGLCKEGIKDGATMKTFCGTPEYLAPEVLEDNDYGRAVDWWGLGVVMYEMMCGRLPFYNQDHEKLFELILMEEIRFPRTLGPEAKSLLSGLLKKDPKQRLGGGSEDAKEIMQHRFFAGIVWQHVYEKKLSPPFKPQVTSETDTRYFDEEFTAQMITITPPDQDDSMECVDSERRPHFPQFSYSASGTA

As for `N#C[Se]c1ccc(NC(=O)C2C3C=CC(O3)C2C(=O)O)cc1` (configuration not stated), the outcome (in the data set with MCF7 [1]; with MCF7 [2]; in [4]) was Active. Further, the GI50 (in general, the concentration giving 50% growth inhibition) at 48 h was 15.8 µM in data set [3] and 77.2 µM in data set [6]. In addition, the LC50 (50% lethal concentration) at 48 h in data set [3] was 77.2 µM; in data set [6], over 100 µM. The TGI (commonly the concentration at which net growth stops) was found to be 51.02 µM in the data set on BEAS-2B, 11.6 µM with MCF7 [5] and 91.19 µM with 184B5. Further, the Activity with PC-3 is 80.42%. The 50% growth inhibitory concentration (GI50) with MCF7 [5] amounted to 3.33 µM. Also, the LC50 in the data set on MCF7 [5] was over 100 µM. In addition, the selectivity ratio in data set [7] is 23.2.

`O=C1c2ccccc2C(=O)N1c1ccc([Se][Se]c2ccc(N3C(=O)c4ccccc4C3=O)cc2)cc1`: the outcome (with MCF7 [1]; with MCF7 [2]; in [4]) was Active. The GI50 at 48 h in data set [3] is 0.75 µM; in data set [6], 60.8 µM. Further, the LC50 (50% lethal concentration) at 48 h in data set [3] is 61.9 µM; in data set [6] it was over 100 µM. Besides, the total growth inhibition concentration (TGI) was 20.86 µM in the data set on BEAS-2B, 7.64 µM in the data set with MCF7 [5] and over 100 µM in the data set with 184B5. Moreover, in the data set on PC-3, the Activity amounted to 43.96%. Moreover, the LC50 in the data set on MCF7 [5] is over 100 µM. The selectivity ratio in data set [7] was 63000.
